Results gathered from unrelated publications.
Compare with care: the assays were run in different laboratories.
Target: Wee1-like protein kinase (WEE1, Homo sapiens, UniProt P30291)

`O=C(O)[C@H]1[C@H](Cn2nnc3ccccc3c2=O)CC[C@@H]1C(=O)c1ccc(OCCC2CCOCC2)cc1` gave a remaining binding of 100% (cell-free assay; competition with immobilised ligand; 1 µM).
The remaining signal of `Nc1ncnc2occ(-c3ccc(NC(=O)Nc4cc(C(F)(F)F)ccc4F)cc3)c12` is reported as 17% (cell-free assay; inhibitor; 20 µM).
`COc1cc(Cl)c(C(=O)N[C@@H](CN[C@H]2CC[C@@H](N)CC2)Cc2ccc(C#N)cc2)cc1-c1ccc(CN[C@H](C)c2ccc(C)cc2)o1` has a remaining activity of 102% (enzyme activity; inhibitor; 1 µM).
With `COc1cc2ncnc(Nc3ccc(F)c(Cl)c3)c2cc1OCCCN1CCOCC1` the remaining signal was 93.8% (cell-free assay; 0.5 µM).
`Cc1ccc(C(=O)NCc2ccsc2)cc1C#Cc1cn(C(C)C)c2ncnc(N)c12` gave an activity vs control of 103% (enzyme activity; inhibitor; 1 µM).
The activity vs control of `Cc1cc(NC(=O)c2cccc3cc(-c4cccc5[nH]nc(N)c45)ccc23)ccc1F` is reported as 97% (enzyme activity; inhibitor; 0.1 µM).
`CC(=O)N1CCC(c2ccc(C(=O)NC3=NCCN3)cc2C(F)(F)F)CC1` gave a remaining binding of 100% (cell-free assay; competition with immobilised ligand; 1 µM).
The remaining signal of `Cc1ccc(NC(=O)c2ccc(CN3CCN(C)CC3)cc2)cc1Nc1nc(-c2cccnc2)cs1` is reported as 97% (cell-free assay; 0.5 µM).
For `N#Cc1ccc(Nc2ccc3[nH]c(=O)[nH]c3c2)c(Cl)c1`, the remaining binding was 87% (cell-free assay; competition with immobilised ligand; 1 µM).
The remaining signal of `N#CCCc1ccc2c(c1)-c1[nH]c3ccc([N+](=O)[O-])cc3c1CC(=O)N2` is reported as 100% (cell-free assay; 0.5 µM).
The remaining signal of `Cc1ccc(NC(=O)c2ccc(C)c(C(F)(F)F)c2)cc1C#Cc1nn(C2CCC(O)CC2)c2ncnc(N)c12` (stereo not shown) is reported as 95% (cell-free assay; 10 µM).
`Nc1nc(Nc2ccc(S(N)(=O)=O)cc2)nn1C(=O)c1c(F)cccc1F` gave a remaining signal of 83.6% (cell-free assay; 0.5 µM).
With `O=c1nc(-c2ccccn2)sc2ccccc12` the remaining binding was 100% (binding; competition with immobilised ligand; 1 µM).
For `CC(C)(C)c1nc2c(s1)c1nc(N)ncc1c1ccc(NS(=O)(=O)c3c(F)cccc3F)c(F)c12`, the remaining activity was 87% (enzyme activity; inhibitor; radiometric; 1 µM).
`Cc1c(C(=O)O)cc(-c2ccc(C3CCNCC3)cc2)c2ccc(-c3ccc(C(F)(F)F)cc3)cc12` gave a remaining binding of 80% (binding; competition with immobilised ligand; 1 µM).
With `O=C(Nc1cnn(-c2csc(C(=O)NC3COC3)c2)c1)Nc1c(F)cccc1Cl` the remaining activity was 85.2% (enzyme activity; inhibitor; 5 µM).
